COUP-TFII inh = NR2F2 transcriptional activity inhibitors, primary screen, cell-based, luciferase reporter, HEK293T, luminescence; hit rate 0.7% among 370,000; inhibition, % at 8.6 µM; HEK293T NGFI-A luciferase reporter; AID 686940, 2013; COUP transcription factor 2 (Homo sapiens), P24468;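 active = inhibition above a per-plate cutoff, mean inhibition of test wells between control levels plus 3 SD, cut at about 38% in these data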;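 note: cells cotransfected with COUP-TFII expression vector driving the NGFI-A reporter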
Target sequence (P24468 whole entry, looked up): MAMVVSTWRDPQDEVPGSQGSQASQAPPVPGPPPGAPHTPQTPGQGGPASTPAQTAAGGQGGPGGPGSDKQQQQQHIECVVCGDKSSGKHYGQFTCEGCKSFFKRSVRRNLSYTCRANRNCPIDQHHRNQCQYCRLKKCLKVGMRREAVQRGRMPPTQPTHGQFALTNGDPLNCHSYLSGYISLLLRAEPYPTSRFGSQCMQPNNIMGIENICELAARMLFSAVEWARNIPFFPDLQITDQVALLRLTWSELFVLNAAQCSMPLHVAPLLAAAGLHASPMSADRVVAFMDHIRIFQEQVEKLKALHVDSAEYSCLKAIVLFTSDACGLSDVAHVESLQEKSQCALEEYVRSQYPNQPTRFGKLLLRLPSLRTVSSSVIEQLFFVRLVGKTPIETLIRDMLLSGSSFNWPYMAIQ
NR2E3 ag-1 = inhibitors of NR2E3-RetCOR corepressor binding, primary screen, NR2E3 agonist project, biochemical, TR-FRET, GST-NR2E3, biotin-RetCOR | inhibition of corepressor binding, % at 4.78 µM | 1536-well | hit rate 0.12% among 320,000 | AID 2300, 2010 | Photoreceptor-specific nuclear receptor (Homo sapiens), Q9Y5X4;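 active = percent inhibition above the cutoff of mean plus 3 SD of all tested compounds, set per screening campaign, cut at about 20% in these data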
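Format: 1536-well format; test system: GST-NR2E3 and biotin-RetCOR proteins; read-out basis: percent inhibition of TR-FRET ratio; timing: 5 h incubation at 4 °C; detection: time-resolved FRET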
GalR3 antagonist = GalR3 antagonists in HEK293 cells, primary screen, cell-based, fluorescence readout; HEK293 GalR3-CNG cAMP membrane potential fluorescence; galR3 body fused to GalR1 C-terminus; inhibition, % at 3 µM; hit rate 0.44% among 360,000;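 active = inhibition above the screen-wide average plus 3 SD, cut at about 13% in these data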;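 note: forskolin and galanin both at EC90 stimulate the cells; cAMP rise reported by CNG channel membrane potential dye signal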
NR2E3 ag-2 = NR2E3 agonists in two-hybrid cells, primary screen, cell-based, luminescence, CHO-S, Gal4-NCOR/VP16-NR2E3; Photoreceptor-specific nuclear receptor (Homo sapiens), Q9Y5X4; luciferase; inhibition of corepressor binding, % at 3.98 µM; hit rate 0.35% among 360,000; AID 602229, 2012;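 active = inhibition above the mean of all tested compounds plus 3 SD, cut at about 70% in these data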;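 note: higher means lower luciferase signal from less NR2E3 corepressor binding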
CHT PAM = CHT positive allosteric modulators, primary screen, cell-based, membrane potential dye, choline EC20; High affinity choline transporter 1 (Homo sapiens), Q9GZV3; CHT-expressing cells; active compounds read high; LV-AA mutant CHT in HEK293 cells; B-score at 10 µM; hit rate 0.49% among 310,000; AID 488977, 2010;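 active = initial fluorescence not abnormally high and integrated response B-score, plate-corrected, over 3 SD above library mean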
CHT block = inhibitors of human choline transporter CHT | CHT-expressing cells, membrane potential dye, choline response; active compounds read low | B-score at 10 µM | hit rate 0.86% among 310,000 | AID 488975, 2010;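 active = B-score over 3 SD under the library average, and starting fluorescence ratio not unusually high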;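 note: choline stimulus applied at its EC90 after an EC20 pre-addition; B-score computed on integrated fluorescence ratio after choline addition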
CHT act confirm = CHT activators, confirmation, cell-based, membrane potential dye, duplicate; AID 504833, 2011; shares compounds with CHT PAM; CHT-expressing cells, membrane potential dye fluorescence (FDSS); % of choline EC20–EC90 response window; HEK293 expressing CHT LV-AA mutant; choline added at its EC20; hit rate 91% among 2,500; activation, % at 10 µM;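 active = primary screen active, with duplicate mean activation above negative control mean plus 3 SD, cut at about 11% in these data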
HEK293 MP dye = membrane potential response in parental HEK293 cells, counter-screen for CHT activator project, cell-based, membrane potential dye; shares compounds with CHT PAM; membrane potential dye fluorescence (FDSS); measured after EC20 choline addition; ratio readout change at 10 µM, hits read low; hit rate 62% among 2,500;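 active = duplicate-averaged ratio beyond 3 SD from buffer wells, up or down, though filed actives are nearly all decreases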
Of the large screens only hits and unclear results are named; the others gave an inactive call (follow-up assays come after a bar, where shown). Most compounds without a hit are left out; they make up all but 2.3% or so of the library.

NC1=Nc2cccc3cccc1c23	none | CHT act confirm 45 | HEK293 MP dye -65
CS(=O)(=O)N1CCN(c2ccc([N+](=O)[O-])c(NCCN3CCOCC3)c2)CC1	none | CHT act confirm 32 | HEK293 MP dye -40
CCN1CCN(C(=O)CCn2c(=O)c3cccn3c3cccnc32)CC1	none | CHT act confirm 58 | HEK293 MP dye -30
Fc1ccc(-c2nc3ccncc3[nH]2)cc1	CHT PAM 7.9 | CHT act confirm 59 | HEK293 MP dye -65
Brc1cnc(N2CCCC2)nc1N1CCOCC1	none | CHT act confirm 16.2 | HEK293 MP dye -20.4
Nn1c(SCC(=O)N2c3ccccc3Sc3ccc(Cl)cc32)nnc1-c1cc(-c2ccc(F)cc2)n[nH]1	none (no result: NR2E3 ag-1, GalR3 antagonist, NR2E3 ag-2, CHT PAM, CHT block)
CCOCC(=O)Nc1nc2ccc(C)cc2s1	none
CCc1ccc(C=C2SC(=S)N(CCCC(=O)Nc3ccc(C(=O)O)cc3)C2=O)cc1	none (no result: NR2E3 ag-1, CHT PAM, CHT block)
Cc1cc(C)n(-c2nc(SCCN(C)C)c3c4c(sc3n2)COC(C)(C)C4)n1	none | CHT act confirm 41 | HEK293 MP dye -45
COc1ccc2nc(C)cc(N3CCC(C(N)=O)CC3)c2c1	CHT PAM 7.2 | CHT act confirm 61.2 | HEK293 MP dye -76.3
C[C@H]1[C@@H](OC(=O)Nc2ccccc2Cl)CC[C@@]23CCCN2C(=O)CCC[C@@H]13	none (no result: NR2E3 ag-1, GalR3 antagonist, NR2E3 ag-2, CHT PAM, CHT block)
Cc1ccc(OCc2nc(C#N)c(NCc3ccc4c(c3)OCO4)o2)cc1	CHT PAM 7.5 | CHT act confirm 30 | HEK293 MP dye inactive
C=CCNc1nc(N2CCOCC2)c(C#N)c2c1CN(C)CC2	none
CCOC(=O)C1C[C@@H](O)C=CC1=O (stereo not given in full)	none (no result: NR2E3 ag-1, GalR3 antagonist, NR2E3 ag-2, CHT PAM, CHT block)
COC(=O)CNC(c1ccccc1)c1cc(Br)ccc1NC(=O)CNC(=O)OCc1ccccc1 (stereo not given)	CHT PAM 6.3 (no result: COUP-TFII inh, GalR3 antagonist) | CHT act confirm 47 | HEK293 MP dye inactive
COCc1[nH]nc2c1C(c1ccc(OC)c(OC)c1)C(C#N)=C(N)O2 (stereo not given)	none
CC(=O)c1ccc(NC(=O)c2ccn(C(=O)OCC(C)C)n2)cc1	none | CHT act confirm 17.6 | HEK293 MP dye -35.7
Cc1nc2ccccc2n1Cc1n[nH]c(=S)n1-c1ccc(Cl)cc1	none
CN(CC#Cc1ccccc1)C(N)=NC(=O)/C=C/c1cccc(C(F)(F)F)c1	none (no result: NR2E3 ag-1, GalR3 antagonist, NR2E3 ag-2, CHT PAM, CHT block)
C[C@H]1[C@@H](NC(=O)c2ccc(Cl)cc2)CC[C@@]23CCCN2C(=O)CCC[C@@H]13	none (no result: NR2E3 ag-1, GalR3 antagonist, NR2E3 ag-2, CHT PAM, CHT block)
Clc1ccc(-c2nc3ccncc3[nH]2)cc1	CHT PAM 6.8 | CHT act confirm 52 | HEK293 MP dye -51
CC[C@H](CCCc1ccc(OC)cc1)CCC(=O)N1CCOCC1	none (no result: NR2E3 ag-1, GalR3 antagonist, NR2E3 ag-2, CHT PAM, CHT block)
CCCC(=O)OC12CCCN(C1)/C(=C/c1ccccc1)C2 (stereo not given)	none (no result: NR2E3 ag-1, GalR3 antagonist, NR2E3 ag-2, CHT PAM, CHT block)

Screening data as filed in PubChem BioAssay.
